APJ antag = antagonists of human apelin receptor APJ, primary screen, CHO-K1 cells, beta-arrestin complementation, luminescence. hit rate 0.32% among 330,000. AID 2521, 2010. inhibition, % at 20 µM. P35414;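 active = inhibition above about 40% at 20 µM, limit read from the data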;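 also: cells challenged with 10 nM apelin-13 agonist together with compound; plate controls were apelin-13 plus DMSO wells for no effect and DMSO wells lacking apelin-13 for full effect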
HTR2A ag = mouse Htr2a agonists via beta-arrestin recruitment, primary screen, cell-based, luminescence; 5-hydroxytryptamine receptor 2A (Mus musculus), P35363; hit rate 0.66% among 360,000; CHO-K1 mHTR2A beta-arrestin complementation; percent of 30 µM serotonin response; AID 624169, 2012; activation, % at 7.6 µM;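 active = activation above a run cutoff, the mean activation of all tested compounds plus 3 SD, cut at about 14% in these data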;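 also: 0% = plate median of compound wells and 100% = 30 µM serotonin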
CXCR6 inh = CXCR6 receptor inhibitors, primary screen, cell-based, beta-arrestin, luminescence, CHO-K1 PathHunter, 1536-well; C-X-C chemokine receptor type 6 (Homo sapiens), O00574; inhibition, % at 20 µM; hit rate 0.36% among 360,000; AID 602244, 2012; in the data active = inhibition above about 34%, passing the limit was not always enough;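 also: antagonist mode with CXCL16 agonist at 10 nM final; 0% = 10 nM CXCL16 with DMSO and 100% = unstimulated wells without agonist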
APJ agonist = agonists of human apelin receptor APJ, primary screen, CHO-K1 cells, PathHunter beta-arrestin, luminescence; activation, % at 20 µM; hit rate 0.11% among 330,000; P35414; 0% DMSO wells, 100% apelin;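 active = activation more than six SD over the plate average, tested at 20 µM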;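 also: 0% = DMSO alone and 100% = apelin-13 at 10 nM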
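Assay system: CHO-K1 APJ beta-arrestin complementation cell line / Compound: single test compound dose, 20 µM final, 1% DMSO / Times: overnight seeding, 90 min compound at 25 °C, 1 h detection / Technique: beta-gal luminescence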
EBI2 antag = EBI2 receptor antagonists, beta-arrestin recruitment, primary screen, cell-based, luminescence, 7a,25-OHC stimulation, uHTS; inhibition, % at 5 µM; hit rate 0.81% among 360,000; AID 651636, 2012; 7a,25-OHC stimulated; G-protein coupled receptor 183 (Homo sapiens), P32249; in the data active = inhibition above about 38%;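 also: enzyme fragment complementation signal reports receptor beta-arrestin coupling in cells; 0% = agonist plus DMSO wells and 100% = wells without agonist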
CCR6 antag = CCR6 receptor antagonists, primary screen, cell-based, CHO-K1, luminescence, beta-arrestin, uHTS; CHO-K1 CCR6 PathHunter beta-arrestin, CCL20-stimulated; inhibition, % at 20 µM; hit rate 0.49% among 340,000; AID 493098, 2011;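 active = compounds whose inhibition of the agonist-driven luminescence signal at 20 µM reaches about 50%, limit read from the data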;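 also: cells stimulated with CCL20 at 14 nM final; plate controls were DMSO with CCL20 for no effect and DMSO without agonist for full effect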
Target sequence (P51684 whole entry, looked up): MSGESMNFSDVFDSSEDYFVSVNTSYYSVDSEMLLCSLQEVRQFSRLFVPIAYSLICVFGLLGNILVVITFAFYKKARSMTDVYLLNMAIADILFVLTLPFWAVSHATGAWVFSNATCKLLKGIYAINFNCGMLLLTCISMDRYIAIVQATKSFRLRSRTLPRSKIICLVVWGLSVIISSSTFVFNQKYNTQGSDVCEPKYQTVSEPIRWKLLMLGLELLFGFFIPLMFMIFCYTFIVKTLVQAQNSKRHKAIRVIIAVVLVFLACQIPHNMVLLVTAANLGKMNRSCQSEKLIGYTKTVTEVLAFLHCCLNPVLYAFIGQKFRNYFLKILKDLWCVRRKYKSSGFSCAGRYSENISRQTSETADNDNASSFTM
APJ antag conf = APJ antagonists blocking beta-arrestin recruitment, confirmation, cell-based, luminescence, single concentration, uHTS hits; shares compounds with APJ antag; antagonist mode; inhibition, % at 20 µM; hit rate 66% among 950; AID 2766, 2010; in the data active = inhibition above about 50%
* hit, by the source's call; / = no result shown. A selection: hits, their analogues and other compounds. The true share with any hit is near 2.1%.

SMILES	APJ antag	HTR2A ag	CXCR6 inh	APJ agonist	EBI2 antag	CCR6 antag	APJ antag conf
COc1ccc(CCN(C(=O)c2snc(C(N)=O)c2N)C(C)C(=O)NC2CCCCC2)cc1OC (centres undefined)	10.8	-12.6	-4.2	0.8	1.5	10.8	/
Cc1ccc(C(=O)CNc2ccccc2C)cc1	76.4*	2.5	58.5*	-15.1	0.4	86.3*	119.9*
CC1(C)Oc2ccc3ccc(=O)oc3c2/C(=C/NNC(N)=O)C1=O	50.2*	-21.5	35.0	-9.6	8.4	71.1*	61.7*
CC1(C)Cc2c(c(N3CCOCC3)nc3sc4c(NN)ncnc4c23)CS1	59.5*	1.6	14.2	-15.7	16.0	56.0*	89.4*
CCOc1cc2[nH]c(=S)n(C3CC3)c(=O)c2cc1OCC	15.6	1.7	-0.1	-0.3	-1.6	-2.4	/
COc1cc(OC)cc(C(=O)N[C@H](C(=O)OCC(=O)c2ccc(C)c([N+](=O)[O-])c2)C(C)C)c1	47.9*	1.1	18.3	-14.0	7.2	50.2*	51.3*
Cc1ccc(S(=O)(=O)NN=C2CCCc3ccccc32)cc1	/	-2.7	-0.4	/	-0.8	/	/
O=C(COC(=O)c1cnccn1)c1ccc(Cl)c([N+](=O)[O-])c1	90.6*	-0.7	54.2*	-14.3	11.3	87.0*	140.3*
CCOc1cc(/C=C2\NC(=O)NC2=O)cc([N+](=O)[O-])c1O	43.3*	-0.7	22.4	-4.3	8.3	36.1	34.7
COc1ccc(/C=N/NC(=O)c2cccc(NC(=O)c3ccccc3)c2)c(C(=O)O)c1OC	-1.1	1.2	28.8	-2.3	-20.5	-13.3	/
O=[N+]([O-])c1cc(F)cc(F)c1Nc1ccc(F)cc1	/	0.5	-5.1	/	-4.8	0.6	/
O=C(CCCC(=O)Nc1cccc(Br)c1)N/N=C/c1cc([N+](=O)[O-])ccc1O	48.7*	-16.2	37.7	-20.5	13.6	43.1	71.5*
CN(C)S(=O)(=O)c1ccc2c(c1)/C(=C/c1cc3c([nH]1)CCCC3)C(=O)N2	40.1*	-0.5	12.6	-5.5	49.5*	21.5	22.8
O=C(CCC(=O)Nc1cccc(Cl)c1)N/N=C/c1cc([N+](=O)[O-])ccc1O	26.6	-2.4	16.2	-7.1	-5.6	38.5	/
CC(C)(C)NC(=O)C(c1ccc(C(F)(F)F)cc1)n1c(=O)c(-c2ccco2)nc2ccccc21 (centres undefined)	/	0.0	/	/	13.9	/	/
Cc1cc(C)c(S(=O)(=O)/N=C2\C=C(Nc3ccc(C(=O)O)cc3)C(=O)c3ccccc32)c(C)c1	-8.4	-3.6	28.7	-3.6	8.7	/	/
Oc1ccc(N=Nc2n[nH]c(-c3ccccc3)n2)cc1	36.8	-0.2	17.1	-2.2	7.8	36.8	/
Cc1cccc(N=C2C(=O)Nc3c(Cl)cccc32)c1	62.7*	-1.2	30.2	-15.9	16.5	65.2*	136.4*
Cc1ccc(S(=O)(=O)N(C)C)cc1NC(=O)C(C)N(C)CCOc1ccc(Cl)cc1 (centres undefined)	14.1	-16.2	6.7	-2.4	6.0	19.8	/
O=C1Nc2ccccc2C1=Nc1ccc(F)cc1	48.9*	-5.7	33.6	-14.0	9.7	67.5*	119.0*
COc1ccc2c(c1)c1nc3ccccc3nc1n2Cc1ccc(OC(C)C)c(OC)c1	4.0	-4.1	3.3	-4.7	25.8	17.2	/
Cc1cc(Nc2nc3ccccc3nc2Cl)n(-c2ccc([N+](=O)[O-])cc2)n1	48.9*	0.2	32.9	-11.9	39.6	56.0*	-2.3
O=C(Cc1coc(-c2ccc(F)cc2)n1)NC1CCCCC1	60.5*	0.0	1.4	-2.9	0.9	4.8	20.1
CN(CCCC(=O)O)c1ccc(N=Nc2ccc([N+](=O)[O-])cc2)cc1	45.7*	2.2	55.8*	-9.8	5.6	64.6*	89.1*
COc1cc(/C=C2\SC(=S)N(N(C)c3ccccc3)C2=O)ccc1O	56.4*	6.7	2.7	-10.9	-0.3	14.5	95.4*
SMILES	APJ antag	HTR2A ag	CXCR6 inh	APJ agonist	EBI2 antag	CCR6 antag	APJ antag conf
COC(=O)c1ccc2c(c1)C(C)(C)C(/C=C/c1ccc(O)cc1)=[N+]2C	69.7*	-5.4	73.6*	-1.7	-0.3	91.5*	129.5*
CN(C)CCCNC(=O)c1ccc(-c2nc(-c3ccc(Cl)cc3)cs2)cc1	51.6*	-6.7	13.7	0.3	21.7	82.4*	94.4*
CC(OC(=O)c1cccc(S(=O)(=O)N(C)C)c1)C(=O)NCc1ccc2c(c1)OCO2 (centres undefined)	12.6	10.4	-6.2	-2.1	5.1	-3.4	/
O=C(/C=C/c1ccccc1Cl)NCCc1ccccc1	-2.6	-9.9	-6.4	-2.2	33.0	17.3	/
COc1cc(C2c3c(c(C)c(C)oc3=O)Oc3c(C)c(C)oc(=O)c32)ccc1OS(=O)(=O)c1ccc(C)cc1	6.5	-4.5	-5.0	-2.1	12.6	20.0	/
O=C1OCC(CO)(CO)N=C1NNc1ccc(Cl)c(Cl)c1	55.4*	-2.6	24.3	-9.2	7.1	35.1	67.1*
COc1ccc(C2SCC(=O)N2c2nc3ccccc3s2)cc1 (centres undefined)	43.8*	-2.8	-1.9	-5.5	13.2	5.9	38.0
CCSC1(SCC)N=C(N)C2(C#N)C(c3ccc(OC)c(OC)c3OC)C12C#N (centres undefined)	51.1*	-1.3	38.8	-4.0	20.8	57.8*	71.5*
CC(C)(C)c1cc(Br)c(O)c(N=Nc2ccc(S(=O)(=O)N3CCOCC3)cc2)c1	43.5*	0.5	29.3	-2.5	16.2	52.1*	45.8
Nc1ccc(C(=O)N2CCN(S(=O)(=O)/C=C/c3ccccc3)CC2)cc1[N+](=O)[O-]	10.0	2.7	-10.9	-1.4	1.8	10.2	/
CC(=O)c1ccc(N=C2C(=O)Nc3ccccc32)cc1	104.4*	2.8	69.1*	-18.9	4.2	-0.5	155.4*
COc1ccc(N2CCN(C(=O)COc3cccc4ccccc34)CC2)cc1	1.7	4.2	-5.1	-2.9	10.0	14.2	/
COc1ccccc1NS(=O)(=O)c1cc([N+](=O)[O-])ccc1N/N=C/c1c(C)[nH]c2ccccc12	58.3*	4.3	46.4*	-13.2	39.1*	58.5*	84.0*
CC1CC(=O)C2=C(C1)Nc1ccccc1N=C2 (centres undefined)	21.5	-1.1	-8.9	-1.8	-2.5	4.4	/
COc1cccc(/C=C/c2ccc3cccc(O)c3n2)c1OC	53.9*	-13.8	36.7	-7.5	22.6	50.3*	79.2*

Screening results (PubChem BioAssay)
